Reference: ChEMBL document CHEMBL4706562, “Design, synthesis and evaluation of covalent inhibitors of DprE1 as antitubercular agents” (Eur J Med Chem, 2020)
pIC50: −log10 of the molar value. Converted amounts (≈) assume the structure as drawn. The source made the active and inactive calls. The calls are words filed in the database; no cut-off is given here.

Key:
[1] = molecular target: T1, Decaprenylphosphoryl-beta-D-ribose oxidase (Mycobacterium tuberculosis (strain ATCC 25618 / H37Rv)) (UniProt P9WJF1); test: Inhibition of Mycobacterium tuberculosis H37Rv DprE1 assessed as increase in trehalose dimycolates at 100 x MIC incubated for 24 hrs using [14C]acetate by TLC based metabolic labelling assay relative to control
T1 sequence (whole entry): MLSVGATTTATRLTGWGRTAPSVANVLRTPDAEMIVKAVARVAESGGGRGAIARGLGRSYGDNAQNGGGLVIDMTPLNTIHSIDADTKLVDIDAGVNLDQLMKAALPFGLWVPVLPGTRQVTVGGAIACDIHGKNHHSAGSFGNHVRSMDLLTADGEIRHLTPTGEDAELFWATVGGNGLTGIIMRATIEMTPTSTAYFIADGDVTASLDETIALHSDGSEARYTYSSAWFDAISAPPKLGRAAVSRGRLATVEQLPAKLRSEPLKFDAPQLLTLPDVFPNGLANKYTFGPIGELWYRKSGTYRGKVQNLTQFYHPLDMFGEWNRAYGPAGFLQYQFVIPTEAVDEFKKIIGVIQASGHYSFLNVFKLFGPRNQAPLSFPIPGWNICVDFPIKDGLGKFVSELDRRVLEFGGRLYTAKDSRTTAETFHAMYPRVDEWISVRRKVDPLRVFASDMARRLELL
In short: (§1)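 M. tuberculosis H37Rv cultures labelled with [14C]acetate for 24 h. […] Lipids extracted and resolved by TLC, with TDM/TMM compared to untreated control cells. BTZ043 and PBTZ169 served as control inhibitors.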

[2] = molecular target: T1, Decaprenylphosphoryl-beta-D-ribose oxidase (Mycobacterium tuberculosis (strain ATCC 25618 / H37Rv)); test: Inhibition of Mycobacterium tuberculosis H37Rv DprE1 assessed as increase in trehalose monomycolates at 100 x MIC incubated for 24 hrs using [14C]acetate by TLC based metabolic labelling assay relative to control; in short: as §1
[3] = molecular target: T2, Decaprenylphosphoryl-beta-D-ribose oxidase (Mycobacterium tuberculosis (strain ATCC 25618 / H37Rv), UniProt P9WJF1); test: Inhibition of Mycobacterium tuberculosis DprE1 expressed in Escherichia coli BL21 (DE3) cells assessed as formation of resorufin using FPR as substrate by Amplex Red hydrogen/peroxidase coupled assay
T2 sequence (P9WJF1 whole entry): T1 sequence (whole entry)

[4] = tested on: Mycobacterium tuberculosis; test: Antimycobacterial activity against Mycobacterium tuberculosis H37Rv ATCC 25618 assessed as inhibition of visible bacterial growth by MABA assay; type: functional
In short: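 Inoculum adjusted to 1.0 McFarland, diluted 1:20 in Middlebrook 7H9 with 10% OADC and 0.2% glycerol. Compounds taken from 1.0 mg/mL DMSO stocks and serially diluted two-fold. Microplate alamar blue read-out: blue to pink marks growth, colours recorded after 24 h. MIC taken as the lowest concentration giving no colour change. PBTZ169 served as positive control.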

[5] = Half life of the compound in PBS assessed as parent compound remaining by HPLC analysis; type: physicochemical
[6] = Reactivity of compound towards methyl thioglycolate in PBS measured after 48 hrs by LC/MS/MS; type: physicochemical; conditions: buffer
In short: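 Test compound and methyl thioglycolate co-incubated at 37 °C in 50 mM PBS, pH 7.4. The reaction was followed by TLC, and aliquots were injected into LC-MS/MS at set intervals over 48 h. Electrospray positive-ion mass spectra detected MT adducts, and half-life was determined.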

[7] = molecular target: T1, Decaprenylphosphoryl-beta-D-ribose oxidase (Mycobacterium tuberculosis (strain ATCC 25618 / H37Rv)); test: Inhibition of Mycobacterium tuberculosis H37Rv DprE1 assessed as increase in trehalose dimycolates at 10 x MIC preincubated for 24 hrs using [14C]acetate by TLC based metabolic labelling assay relative to control; in short: as §1
[8] = molecular target: T1, Decaprenylphosphoryl-beta-D-ribose oxidase (Mycobacterium tuberculosis (strain ATCC 25618 / H37Rv)); test: Inhibition of Mycobacterium tuberculosis H37Rv DprE1 assessed as increase in trehalose monomycolates at 10 x MIC preincubated for 24 hrs using [14C]acetate by TLC based metabolic labelling assay relative to control; in short: as §1
[9] = molecular target: T1, Decaprenylphosphoryl-beta-D-ribose oxidase (Mycobacterium tuberculosis (strain ATCC 25618 / H37Rv)); test: Inhibition of Mycobacterium tuberculosis DprE1 expressed in Escherichia coli BL21 (DE3) cells assessed as formation of resorufin using FPR as substrate at 20 uM by Amplex Red hydrogen/peroxidase coupled assay; parameters: scale not given: the % may be the effect or the level left
[10] = molecular target: T1, Decaprenylphosphoryl-beta-D-ribose oxidase (Mycobacterium tuberculosis (strain ATCC 25618 / H37Rv)); test: Covalent binding affinity to Mycobacterium tuberculosis DprE1 assessed as adduct formation by measuring 460 Da shift increase in molecular weight at 100 uM by Mass spectrometry analysis
[11] = molecular target: T1, Decaprenylphosphoryl-beta-D-ribose oxidase (Mycobacterium tuberculosis (strain ATCC 25618 / H37Rv)); test: Binding affinity to trypsin digested Mycobacterium tuberculosis DprE1 protein assessed as Cys387 adduct formation with 385-NICVDFPIL-393 sequence at 300 uM by measuring retention time by LC/MS analysis
[12] = molecular target: T1, Decaprenylphosphoryl-beta-D-ribose oxidase (Mycobacterium tuberculosis (strain ATCC 25618 / H37Rv)); test: Binding affinity to trypsin digested Mycobacterium tuberculosis DprE1 protein assessed as Cys387 adduct formation with 387-CVDFP-391 sequence at 300 uM by measuring retention time by LC/MS analysis
[13] = molecular target: T1, Decaprenylphosphoryl-beta-D-ribose oxidase (Mycobacterium tuberculosis (strain ATCC 25618 / H37Rv)); test: Covalent binding affinity to Mycobacterium tuberculosis DprE1 assessed as adduct formation by measuring 490 Da shift increase in molecular weight at 100 uM by Mass spectrometry analysis

| SMILES | Activity [1] | Activity [2] | pIC50 [3] | MIC [4] [µM] | half-life [5] [h] | Activity [6] | further results |
| --- | --- | --- | --- | --- | --- | --- | --- |
| O=c1nc(N2CCN(CC3CCCCC3)CC2)sc2c([N+](=O)[O-])cc(C(F)(F)F)cc12 [MACOZINONE] | Active | Active |  |  |  |  |  |
| C[C@H]1COC2(CCN(c3nc(=O)c4cc(C(F)(F)F)cc([N+](=O)[O-])c4s3)CC2)O1 | Active | Active |  |  |  |  |  |
| N#Cc1ccc2c(=O)nc(N3CCN(CC4CCCCC4)CC3)sc2n1 |  |  | 5.11 | > 12 |  |  |  |
| CN(C)C(=O)/C=C/c1cc(C(F)(F)F)cc2c(=O)nc(N3CCN(CC4CCCCC4)CC3)sc12 |  |  | 5.90 | > 20 | > 48 | Active |  |
| COC(=O)C#Cc1cc(C(F)(F)F)cc2c(=O)nc(N3CCN(CC4CCCCC4)CC3)sc12 | inactive | inactive | 6.85 | 10 (≈ 4.94 µg/mL) | 1.2 | Active | Activity [7]: Active; Activity [8]: Active |
| N#CCCc1cc(C(F)(F)F)cc2c(=O)nc(N3CCN(CC4CCCCC4)CC3)sc12 |  |  | 4.88 | > 9 |  |  |  |
| CNC(=O)/C=C/c1cc(C(F)(F)F)cc2c(=O)nc(N3CCN(CC4CCCCC4)CC3)sc12 | inactive | inactive | 6.41 | 20 (≈ 9.89 µg/mL) |  |  |  |
| N#Cc1cc(C(F)(F)F)cc2c(=O)nc(N3CCN(CC4CCCCC4)CC3)sc12 |  |  | 5.77 | 0.16 (≈ 0.0698 µg/mL) | 12 | Active |  |
| O=c1nc(N2CCN(CC3CCCCC3)CC2)sc2nc(Cl)ncc12 |  |  | < 4.70 | > 20 | 4 | Active |  |
| O=c1nc(N2CCN(CC3CCCCC3)CC2)sc2c(Br)cc(C(F)(F)F)cc12 |  |  | 5.74 | 0.16 (≈ 0.0785 µg/mL) |  |  | Activity [7]: Active; Activity [8]: Active |
| N#Cc1ncc2c(=O)nc(N3CCN(CC4CCCCC4)CC3)sc2n1 |  |  | < 4.70 | 6.73 (≈ 2.49 µg/mL) |  |  |  |
| O=c1nc(N2CCN(CC3CCCCC3)CC2)sc2c(Cl)cc(C(F)(F)F)cc12 |  |  | 6.04 | 0.03 (≈ 0.0134 µg/mL) |  |  | Activity [7]: Active; Activity [8]: Active |
| O=c1nc(N2CCN(CC3CCCCC3)CC2)sc2c(/C=C/c3ccccn3)cc(C(F)(F)F)cc12 |  |  |  | > 20 |  |  | Activity [9]: < 70% |
| NC(=O)CCc1cc(C(F)(F)F)cc2c(=O)nc(N3CCN(CC4CCCCC4)CC3)sc12 |  |  | 4.78 | > 9 |  |  |  |
| COC(=O)CCc1cc(C(F)(F)F)cc2c(=O)nc(N3CCN(CC4CCCCC4)CC3)sc12 |  |  | 5.27 | > 9 |  |  |  |
| N#C/C=C/c1cc(C(F)(F)F)cc2c(=O)nc(N3CCN(CC4CCCCC4)CC3)sc12 |  |  |  | > 20 | 0.2 | Active | Activity [9]: < 70% |
| NC(=O)/C=C/c1cc(C(F)(F)F)cc2c(=O)nc(N3CCN(CC4CCCCC4)CC3)sc12 | inactive | inactive | 6.70 | 20 (≈ 9.61 µg/mL) | 10 | Active | Activity [10]: Active; Retention time [11]: 29.3 min; Activity [7]: Active; Activity [8]: Active |
| O=c1nc(N2CCN(CC3CCCCC3)CC2)sc2c(I)cc(C(F)(F)F)cc12 |  |  | 5.63 | 0.63 (≈ 0.339 µg/mL) |  |  |  |
| COC(=O)/C=C/c1cc(C(F)(F)F)cc2c(=O)nc(N3CCN(CC4CCCCC4)CC3)sc12 | inactive | inactive | 5.91 | > 20 | 1 | Active | Retention time [12]: 43.3 min; Activity [13]: Active; Activity [7]: Active; Activity [8]: Active |
